# Measurements as given in ChEMBL document CHEMBL1955865, “Synthesis of novel spirooxindole derivatives by one pot multicomponent reaction and their antimicrobial activity” (2012).
# How the values were obtained:
# [1] = tested on: Salmonella enterica subsp. enterica serovar Paratyphi B; experiment: Antibacterial activity against Salmonella paratyphi B after 24 hrs by twofold serial dilution method; assay type: functional
# How it was run: (§1)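 Broth microdilution in MHB following the standard bacterial reference method. Compound was dissolved in DMSO (2%) and serially diluted two-fold from 1000 to 15.62 µg/ml in 96-well plates, with an inoculum of about 10^4 CFU/ml. Streptomycin and ciprofloxacin were positive controls. After 24 h at 37 °C, 5 µl of broth was subcultured on MHA. MIC was the lowest concentration without visible growth on agar.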
# [2] = Antifungal activity against Malassezia pachydermatis at 1000 ug/disc after 48 hrs by disc diffusion assay; assay type: functional
# How it was run: (§2)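 Fungal disc diffusion with inoculum from SDA spores (filamentous) or SDB culture (yeast). Test cultures were swabbed on agar, and discs at 1000 µg/disc were left 30 min at room temperature, with a solvent negative control. Plates were incubated 48 h at 27 °C. Zone of inhibition was measured in mm, and the experiment was repeated twice.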
# [3] = tested on: Salmonella enterica subsp. enterica serovar Paratyphi B; experiment: Antibacterial activity against Salmonella paratyphi B at 1000 ug/disc after 24 hrs by disc diffusion assay; assay type: functional; settings: read-out: IZ
# How it was run: (§3)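 Disc diffusion on Mueller Hinton agar. Bacteria were grown 24 h at 37 °C in MHB and diluted to about 10^4 CFU/ml, swabbed onto plates and dried 10 min. Discs were loaded at 1000 μg/disc and held 30 min at room temperature for diffusion. Solvent served as negative control. After 24 h at 37 °C, inhibition zones were read in mm; run twice.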
# Candida albicans [4] = experiment: Antifungal activity against Candida albicans MTCC 227 after 48 to 72 hrs by twofold serial dilution method; assay type: functional
# How it was run: (§4)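 Broth two-fold serial dilution, 1000 to 15.62 µg/ml, with compound dissolved in 2% DMSO, in 96-well plates. Filamentous fungal spores came from 10-day SDA slants at 28 °C, and yeast from SDB grown 48 h at 28 °C. Incubation was 48-72 h at 28 °C. MIC was the lowest concentration with no visible fungal growth.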
# Salmonella typhimurium [5] = experiment: Antibacterial activity against Salmonella Typhimurium MTCC 1251 at 1000 ug/disc after 24 hrs by disc diffusion assay; assay type: functional, Salmonella enterica subsp. enterica serovar Typhimurium; settings: Salmonella enterica, MTCC 1251, 24 h; read-out: IZ
# How it was run: (§5)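 Disc diffusion on Mueller Hinton agar. Cultures (about 10^4 CFU/ml) were swabbed on and dried 10 min. Discs loaded at 1000 µg/disc were left 30 min at room temperature for diffusion, with a solvent negative control. Plates were incubated 24 h at 37 °C. Inhibition zones were measured in mm, and the experiment was done twice.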
# Staphylococcus aureus [6] = experiment: Antibacterial activity against methicillin-resistant Staphylococcus aureus at 1000 ug/disc after 24 hrs by disc diffusion assay; assay type: functional; settings: read-out: IZ; how it was run: as §3
# Staphylococcus aureus [7] = experiment: Antibacterial activity against Staphylococcus aureus MTCC 96 at 1000 ug/disc after 24 hrs by disc diffusion assay; assay type: functional; settings: MTCC 96, 24 h, read-out: IZ; how it was run: as §5
# Botrytis cinerea [8] = experiment: Antifungal activity against Botrytis cinerea after 48 to 72 hrs by twofold serial dilution method; assay type: functional; how it was run: as §4
# Staphylococcus aureus [9] = experiment: Antibacterial activity against Staphylococcus aureus MTCC 96 after 24 hrs by twofold serial dilution method; assay type: functional; settings: MTCC 96, 24 h
# How it was run: (§6)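 Bacteria grown in Mueller Hinton broth for 24 h at 37 °C and diluted to about 10^4 CFU/ml. Compound in 2% DMSO was serially diluted two-fold (1000 to 15.62 µg/ml) in medium in 96-well plates and inoculated. Plates were incubated 24 h at 37 °C. 5 µl of broth was spotted onto MHA, and MIC was taken as the lowest concentration with no visible growth on agar.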
# Klebsiella aerogenes [10] = experiment: Antibacterial activity against Enterobacter aerogenes MTCC 111 at 1000 ug/disc after 24 hrs by disc diffusion assay; assay type: functional; settings: MTCC 111, 24 h, read-out: IZ; how it was run: as §5
# Proteus vulgaris [11] = experiment: Antibacterial activity against Proteus vulgaris MTCC 1771 at 1000 ug/disc after 24 hrs by disc diffusion assay; assay type: functional; settings: MTCC 1771, 24 h, read-out: IZ; how it was run: as §5
# Botrytis cinerea [12] = experiment: Antifungal activity against Botrytis cinerea at 1000 ug/disc after 48 hrs by disc diffusion assay; assay type: functional; settings: read-out: IZ; how it was run: as §2
# Micrococcus luteus [13] = experiment: Antibacterial activity against Micrococcus luteus after 24 hrs by twofold serial dilution method; assay type: functional; how it was run: as §6
# Salmonella typhimurium [14] = experiment: Antibacterial activity against Salmonella Typhimurium MTCC 1251 after 24 hrs by two-fold serial dilution method; assay type: functional, Salmonella enterica subsp. enterica serovar Typhimurium; settings: Salmonella enterica, MTCC 1251, 24 h; how it was run: as §6
# Candida albicans [15] = experiment: Antifungal activity against Candida albicans MTCC 227 at 1000 ug/disc after 48 hrs by disc diffusion assay; assay type: functional; settings: MTCC 227, 48 h, read-out: IZ; how it was run: as §2
# Micrococcus luteus [16] = experiment: Antibacterial activity against Micrococcus luteus at 1000 ug/disc after 24 hrs by disc diffusion assay; assay type: functional; settings: read-out: IZ; how it was run: as §5
# Klebsiella pneumoniae [17] = experiment: Antibacterial activity against Klebsiella pneumoniae MTCC 109 after 24 hrs by twofold serial dilution method; assay type: functional; settings: MTCC 109, 24 h; how it was run: as §6
# Klebsiella pneumoniae [18] = experiment: Antibacterial activity against Klebsiella pneumoniae MTCC 109 at 1000 ug/disc after 24 hrs by disc diffusion assay; assay type: functional; settings: MTCC 109, 24 h, read-out: IZ; how it was run: as §5
# [19] = Antifungal activity against Malassezia pachydermatis after 48 to 72 hrs by twofold serial dilution method; assay type: functional; how it was run: as §4
# Klebsiella aerogenes [20] = experiment: Antibacterial activity against Enterobacter aerogenes MTCC 111 after 24 hrs by twofold serial dilution method; assay type: functional; settings: MTCC 111, 24 h; how it was run: as §6
# Proteus vulgaris [21] = experiment: Antibacterial activity against Proteus vulgaris MTCC 1771 after 24 hrs by twofold serial dilution method; assay type: functional; settings: MTCC 1771, 24 h; how it was run: as §6
# Staphylococcus aureus [22] = experiment: Antibacterial activity against methicillin-resistant Staphylococcus aureus after 24 hrs by twofold serial dilution method; assay type: functional; how it was run: as §1
Compound,MIC [1],inhibition zone (IZ) [2],zone of inhibition at 1000 µg/disc [3],MIC (Candida albicans [4]),zone of inhibition at 1000 µg/disc (Salmonella typhimurium [5]),zone of inhibition at 1000 µg/disc (Staphylococcus aureus [6]),zone of inhibition at 1000 µg/disc (Staphylococcus aureus [7]),MIC (Botrytis cinerea [8]),MIC (Staphylococcus aureus [9]),zone of inhibition at 1000 µg/disc (Klebsiella aerogenes [10]),zone of inhibition at 1000 µg/disc (Proteus vulgaris [11]),zone of inhibition at 1000 µg/disc (Botrytis cinerea [12]),MIC (Micrococcus luteus [13]),MIC (Salmonella typhimurium [14]),zone of inhibition at 1000 µg/disc (Candida albicans [15]),zone of inhibition at 1000 µg/disc (Micrococcus luteus [16]),MIC (Klebsiella pneumoniae [17]),zone of inhibition at 1000 µg/disc (Klebsiella pneumoniae [18]),MIC [19],MIC (Klebsiella aerogenes [20]),other results
CCN1C(=O)C2(C3=C(CN2C)C(=O)c2ccccc2C3=O)c2ccccc21 (stereo not given),500 µg/mL,11 mm,10 mm,500 µg/mL,19 mm,13 mm,22 mm,500 µg/mL,15.6 µg/mL,12 mm,15 mm,8 mm,31.2 µg/mL,31.2 µg/mL,10 mm,18 mm,250 µg/mL,12 mm,250 µg/mL,250 µg/mL,MIC (Proteus vulgaris [21]): 62.5 µg/mL; MIC (Staphylococcus aureus [22]): 250 µg/mL
Cc1ccc2c(c1)C1(C(=O)N2)C2=C(CN1C)C(=O)c1ccccc1C2=O (stereo not given),125 µg/mL,12 mm,11 mm,250 µg/mL,12 mm,12 mm,15 mm,250 µg/mL,31.2 µg/mL,13 mm,9 mm,9 mm,62.5 µg/mL,250 µg/mL,8 mm,13 mm,62.5 µg/mL,13 mm,125 µg/mL,125 µg/mL,MIC (Proteus vulgaris [21]): 250 µg/mL; MIC (Staphylococcus aureus [22]): 125 µg/mL
CN1CC2=C(C(=O)c3ccccc3C2=O)C12C(=O)Nc1ccc(Br)cc12 (stereo not given),500 µg/mL,10 mm,8 mm,500 µg/mL,19 mm,12 mm,20 mm,250 µg/mL,15.6 µg/mL,16 mm,12 mm,11 mm,62.5 µg/mL,31.2 µg/mL,10 mm,17 mm,500 µg/mL,10 mm,500 µg/mL,62.5 µg/mL,MIC (Proteus vulgaris [21]): 125 µg/mL; MIC (Staphylococcus aureus [22]): 250 µg/mL
C#CCN1C(=O)C2(C3=C(CN2C)C(=O)c2ccccc2C3=O)c2ccccc21 (stereo not given),250 µg/mL,10 mm,10 mm,250 µg/mL,15 mm,10 mm,13 mm,250 µg/mL,125 µg/mL,11 mm,9 mm,10 mm,125 µg/mL,62.5 µg/mL,10 mm,12 mm,250 µg/mL,11 mm,250 µg/mL,250 µg/mL,MIC (Proteus vulgaris [21]): 500 µg/mL; MIC (Staphylococcus aureus [22]): 125 µg/mL
CN1CC2=C(C(=O)c3ccccc3C2=O)C12C(=O)Nc1ccc(I)cc12 (stereo not given),500 µg/mL,14 mm,7 mm,250 µg/mL,14 mm,8 mm,16 mm,250 µg/mL,62.5 µg/mL,12 mm,10 mm,12 mm,15.6 µg/mL,125 µg/mL,11 mm,15 mm,250 µg/mL,11 mm,125 µg/mL,250 µg/mL,MIC (Proteus vulgaris [21]): 500 µg/mL; MIC (Staphylococcus aureus [22]): 500 µg/mL
